We go through 23 molecules from ChEMBL document CHEMBL4219120, “Synthesis and SAR study of new hydroxy and chloro-substituted 2,4-diphenyl 5H-chromeno[4,3-b]pyridines as selective topoisomerase IIα-targeting anticancer agents” (Bioorg Med Chem, 2018).

The target in experiment [1] is DNA topoisomerase 2-alpha (Homo sapiens) (UniProt P11388). Put plainly: Inhibition of recombinant human topoisomerase 2alpha assessed as decrease in relaxation of supercoiled pBR322 DNA at 100 uM after 30 mins by agarose gel electrophoresis relative to control. The method in brief: (§1)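 Recombinant human topo IIα (1 unit) with 100 ng supercoiled pBR322 in 10 mM Tris-HCl pH 7.9, 50 mM NaCl, 50 mM KCl, 5 mM MgCl2, 1 mM EDTA, 1 mM ATP, 15 µg/mL BSA, 30 min at 37 °C. Quenched with 7 mM EDTA. 0.8% agarose/TAE gel, 50 V, 1 h; EtBr stain; UV densitometry. Compounds came from 20 mM DMSO stocks. 20 µM was tested only when inhibition at 100 µM exceeded 30%. Etoposide was the positive control.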

Experiment [2] has the same target. The experiment can be described thus: Inhibition of recombinant human topoisomerase 2alpha assessed as decrease in relaxation of supercoiled pBR322 DNA at 20 uM after 30 mins by agarose gel electrophoresis relative to control. The method in brief: as §1
Experiment [3] concerns the target T1, DNA topoisomerase 1 (Homo sapiens) (UniProt P11387).
T1 sequence (whole entry): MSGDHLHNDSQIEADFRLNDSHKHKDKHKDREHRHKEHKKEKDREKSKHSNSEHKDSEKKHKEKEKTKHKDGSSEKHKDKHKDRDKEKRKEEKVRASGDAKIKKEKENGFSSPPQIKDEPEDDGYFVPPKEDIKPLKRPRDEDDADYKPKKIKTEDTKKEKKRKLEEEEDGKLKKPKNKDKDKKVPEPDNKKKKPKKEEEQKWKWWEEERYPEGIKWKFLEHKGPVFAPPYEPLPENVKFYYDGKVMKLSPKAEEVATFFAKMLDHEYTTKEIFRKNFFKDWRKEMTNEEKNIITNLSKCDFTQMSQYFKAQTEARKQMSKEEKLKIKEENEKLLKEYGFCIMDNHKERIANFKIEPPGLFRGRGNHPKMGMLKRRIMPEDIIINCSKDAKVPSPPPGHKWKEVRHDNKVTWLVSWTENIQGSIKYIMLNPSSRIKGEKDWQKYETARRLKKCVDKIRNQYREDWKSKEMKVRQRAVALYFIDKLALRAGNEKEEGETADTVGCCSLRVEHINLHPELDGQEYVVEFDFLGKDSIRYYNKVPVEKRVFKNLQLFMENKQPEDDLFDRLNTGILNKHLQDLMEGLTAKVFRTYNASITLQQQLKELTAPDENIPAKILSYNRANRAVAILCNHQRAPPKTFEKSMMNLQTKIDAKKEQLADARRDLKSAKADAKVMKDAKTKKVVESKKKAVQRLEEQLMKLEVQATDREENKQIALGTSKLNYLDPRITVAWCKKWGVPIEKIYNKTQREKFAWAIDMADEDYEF
Put plainly: Inhibition of recombinant human topoisomerase 1 assessed as decrease in relaxation of supercoiled pBR322 DNA at 100 uM after 30 mins by agarose gel electrophoresis relative to control. The gist of the method: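 Supercoiled pBR322 (100 ng) with 1 unit recombinant human topo I in 10 mM Tris-HCl pH 7.9, 150 mM NaCl, 0.1% BSA, 0.1 mM spermidine, 5% glycerol, 30 min at 37 °C. Stopped with SDS/dye stop solution. Run on 0.8% agarose in TAE, 50 V, 1 h; EtBr-stained; bands quantitated under UV. Compounds came from 20 mM DMSO stocks. 20 µM was tested only when inhibition at 100 µM exceeded 30%. Camptothecin was the positive control.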

A further experiment has as its system HCT-15. Put plainly: Antiproliferative activity against human HCT15 cells after 72 hrs by CCK-8 assay. It is filed as functional, cell-based. The settings on record: HCT-15, 72 h. The gist of the method:
(§2)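 Cells seeded at 2-4 x 10^4 per well and grown overnight in medium with 10% FBS (37 °C, 5% CO2). After 4 h FBS starvation, medium was replaced with medium containing graded compound concentrations for 72 h. CCK-8 was added for 4 h more, then absorbance read at 450 nm. IC50 came from a four-parameter logistic fit. Mean ± S.D. of three experiments, each in triplicate.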

Another experiment relates to T47D. The experiment can be described thus: Antiproliferative activity against human T47D cells after 72 hrs by CCK-8 assay. It is filed as functional, cell-based. The gist of the method:
as §2

A further experiment has as its system HeLa. The experiment can be described thus: Antiproliferative activity against human HeLa cells after 72 hrs by CCK-8 assay. It is filed as functional, cell-based. The method in brief:
as §2

Experiment [4] has as its target DNA topoisomerase 2-alpha (Homo sapiens) (UniProt P11388). Put plainly: Inhibition of recombinant human topoisomerase 2alpha assessed as decrease in relaxation of supercoiled pBR322 DNA at 100 uM after 30 mins by agarose gel electrophoresis relative to etoposide.
Experiment [5] has the same target. The experiment can be described thus: Inhibition of recombinant human topoisomerase 2alpha assessed as decrease in relaxation of supercoiled pBR322 DNA at 20 uM after 30 mins by agarose gel electrophoresis relative to etoposide.
Experiment [6] concerns the target T1, DNA topoisomerase 1 (Homo sapiens). The experiment can be described thus: Inhibition of recombinant human topoisomerase 1 assessed as decrease in relaxation of supercoiled pBR322 DNA at 100 uM after 30 mins by agarose gel electrophoresis relative to camptothecin.
The target is the same in experiment [7]. Put plainly: Inhibition of recombinant human topoisomerase 1 assessed as decrease in relaxation of supercoiled pBR322 DNA at 20 uM after 30 mins by agarose gel electrophoresis relative to camptothecin.

Counter-ions that a name gives are not always drawn. Active and inactive are the calls of the source. The calls are words filed in the database; no cut-off is given here.

Chain of DNA topoisomerase 2-alpha (Homo sapiens) (P11388 whole entry): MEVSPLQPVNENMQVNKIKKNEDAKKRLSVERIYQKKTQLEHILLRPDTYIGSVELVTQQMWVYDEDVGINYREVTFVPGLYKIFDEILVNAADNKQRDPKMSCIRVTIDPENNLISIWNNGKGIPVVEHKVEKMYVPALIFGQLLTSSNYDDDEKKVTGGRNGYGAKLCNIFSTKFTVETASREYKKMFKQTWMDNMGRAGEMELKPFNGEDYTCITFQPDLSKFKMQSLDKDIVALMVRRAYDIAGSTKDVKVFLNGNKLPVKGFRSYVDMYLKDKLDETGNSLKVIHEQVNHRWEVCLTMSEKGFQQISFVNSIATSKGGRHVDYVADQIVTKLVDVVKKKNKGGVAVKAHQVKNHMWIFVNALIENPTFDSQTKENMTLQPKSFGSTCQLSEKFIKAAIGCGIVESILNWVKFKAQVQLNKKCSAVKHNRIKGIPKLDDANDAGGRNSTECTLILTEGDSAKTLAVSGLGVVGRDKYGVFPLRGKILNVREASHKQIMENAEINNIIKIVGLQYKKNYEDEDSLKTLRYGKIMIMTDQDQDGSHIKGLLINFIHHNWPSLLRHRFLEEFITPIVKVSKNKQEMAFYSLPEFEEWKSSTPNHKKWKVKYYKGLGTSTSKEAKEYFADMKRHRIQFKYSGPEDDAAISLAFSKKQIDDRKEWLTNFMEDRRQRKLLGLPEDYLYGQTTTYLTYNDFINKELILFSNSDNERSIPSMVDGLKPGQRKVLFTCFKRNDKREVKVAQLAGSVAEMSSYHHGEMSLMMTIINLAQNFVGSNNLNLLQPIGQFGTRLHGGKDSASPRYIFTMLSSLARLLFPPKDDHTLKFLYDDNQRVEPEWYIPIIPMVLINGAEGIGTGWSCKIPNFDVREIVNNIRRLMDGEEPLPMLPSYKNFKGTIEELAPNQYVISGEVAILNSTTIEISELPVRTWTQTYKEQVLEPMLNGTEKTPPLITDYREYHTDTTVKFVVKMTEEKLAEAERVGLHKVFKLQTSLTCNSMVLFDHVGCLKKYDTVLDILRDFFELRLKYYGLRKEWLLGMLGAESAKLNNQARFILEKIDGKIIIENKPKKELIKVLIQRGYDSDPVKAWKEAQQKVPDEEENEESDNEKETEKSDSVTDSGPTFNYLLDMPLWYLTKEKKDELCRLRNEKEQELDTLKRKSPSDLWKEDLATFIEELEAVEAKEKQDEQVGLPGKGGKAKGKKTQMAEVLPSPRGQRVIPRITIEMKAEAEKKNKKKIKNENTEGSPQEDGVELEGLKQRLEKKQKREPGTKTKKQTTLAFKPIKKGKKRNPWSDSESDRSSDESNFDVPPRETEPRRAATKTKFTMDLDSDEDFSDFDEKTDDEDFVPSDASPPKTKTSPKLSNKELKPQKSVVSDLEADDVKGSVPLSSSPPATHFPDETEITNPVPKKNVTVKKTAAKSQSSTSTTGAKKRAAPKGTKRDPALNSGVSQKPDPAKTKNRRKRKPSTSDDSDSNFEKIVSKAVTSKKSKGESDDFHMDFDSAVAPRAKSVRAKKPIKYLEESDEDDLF

Regarding `Oc1ccccc1-c1cc(-c2ccccc2Cl)c2c(n1)-c1ccccc1OC2`, the inhibition in experiment [1] was 78.1%; in experiment [2], 45.5%. The inhibition result in experiment [3] is “inactive”. In addition, the IC50 is above 50000 nM in the experiment on HCT-15, 1660 nM in the experiment on T47D and above 50000 nM in the experiment with HeLa.
Take `Oc1ccccc1-c1cc(-c2ccc(Cl)cc2)nc2c1oc1ccccc12`: the fold change (FC) in experiment [4] amounted to 0.99; in experiment [5], 0.63; in [6], 1.39; in [7], 0.93.
`Oc1cccc(-c2cc(-c3ccccc3Cl)nc3c2oc2ccccc23)c1`: the fold change (FC) in experiment [4] is 0.95; in experiment [5], 0.42; in experiment [6] it was 1.22; in [7], 0.98.
Regarding `Oc1cccc(-c2cc(-c3cccc(Cl)c3)c3c(n2)-c2ccccc2OC3)c1`, the inhibition in experiment [1] was 63.6%; in experiment [3], 12%. Moreover, in experiment [2], the inhibition entry was “inactive”. Further, the IC50 turned out to be 1230 nM with HCT-15, 860 nM in the experiment with T47D and 820 nM in the experiment with HeLa.
Turning to `Oc1ccc(-c2cc(-c3ccc(Cl)cc3)nc3c2oc2ccccc23)cc1`, the fold change (FC) in [4] was 1.15; in [5], 1.75; in experiment [6], 1.62; in experiment [7], 1.4.
In the case of `Oc1ccccc1-c1cc(-c2ccc(Cl)cc2)c2c(n1)-c1ccccc1OC2`, the inhibition came to 34.7% in [1] and 20.1% in [3]. Besides, the inhibition result in experiment [2] was “inactive”. Also, the IC50 in the experiment on HCT-15, in the experiment on T47D and in the experiment on HeLa was above 50000 nM each time.
Turning to `Oc1ccccc1-c1cc(-c2ccccc2Cl)nc2c1COc1ccccc1-2`, the inhibition in experiment [1] was 79.1%; in experiment [2], 47.3%; in [3], 4.7%. Further, the IC50 in the experiment on HCT-15, in the experiment with T47D and in the experiment on HeLa was above 50000 nM each time. Besides, the values for the fold change (FC) in [4], in experiment [5] and in [6] were 1.19, 1.33 and 0.06, respectively.
Turning to `Oc1ccc(-c2cc(-c3ccccc3Cl)nc3c2oc2ccccc23)cc1`, the fold change (FC) was determined as 1.07 in experiment [4], 0.56 in [5], 1.39 in experiment [6] and 1.99 in [7].
With `Oc1ccc(-c2cc(-c3cccc(Cl)c3)nc3c2COc2ccccc2-3)cc1`, the inhibition in experiment [1] stood at 95.9%; in experiment [2], 57.3%. Moreover, the inhibition result in experiment [3] was “inactive”. The IC50 in the experiment on HCT-15 is 1770 nM; with T47D it was 880 nM; with HeLa it was 890 nM. The fold change (FC) in experiment [4] was determined as 1.44; in [5], 1.61. Besides, the “fold change (FC)” value in experiment [6] is “inactive”.
As for `Oc1ccccc1-c1cc(-c2cccc(Cl)c2)c2c(n1)-c1ccccc1OC2`, the inhibition was determined as 18.9% in [1] and 21.1% in [3]. Further, the IC50 in the experiment with HCT-15, in the experiment on T47D and with HeLa was above 50000 nM throughout.
As to `Oc1ccccc1-c1cc(-c2ccccc2Cl)nc2c1oc1ccccc12`, the fold change (FC) in [4] is 0.98; in experiment [5], 0.62; in experiment [6], 0.18.
Take `Oc1ccc(-c2cc(-c3ccc(Cl)cc3)nc3c2COc2ccccc2-3)cc1`: the results for the inhibition in experiment [1] and in [2] were 87.8% and 41.9%, respectively. For the same molecule, the inhibition entry in [3] is “inactive”. Besides, the IC50 with HCT-15 was 1830 nM; with T47D it was 1720 nM; in the experiment with HeLa it was 860 nM. Besides, the results for the fold change (FC) in experiment [4] and in experiment [5] were 1.32 and 1.18, respectively. Further, in experiment [6], the “fold change (FC)” value is “inactive”.
As for `Oc1cccc(-c2cc(-c3ccccc3Cl)c3c(n2)-c2ccccc2OC3)c1`, the inhibition in [1] was 91.7%; in experiment [2] it was 57%. For the same molecule, the inhibition entry in [3] is “inactive”. Besides, the IC50 in the experiment on HCT-15 is 1520 nM; in the experiment with T47D, 860 nM; with HeLa, 740 nM.
On to `Oc1ccccc1-c1cc(-c2ccc(Cl)cc2)nc2c1COc1ccccc1-2`, for which the values for the inhibition in experiment [1], in experiment [2] and in experiment [3] were 88.9%, 56.6% and 7.6%, respectively. In addition, the IC50 in the experiment on HCT-15 is 1660 nM; in the experiment on T47D it was above 50000 nM; in the experiment on HeLa it was above 50000 nM. Besides, the fold change (FC) came out at 1.34 in experiment [4], 1.59 in [5] and 0.1 in [6].
For the molecule `Oc1cccc(-c2cc(-c3ccc(Cl)cc3)c3c(n2)-c2ccccc2OC3)c1`, the inhibition in [1] was 66.7%; in experiment [2] it was 4.7%; in experiment [3], 20.2%. Besides, the IC50 in the experiment on HCT-15 is 4570 nM; in the experiment on T47D, 750 nM; with HeLa, 1940 nM.
`Oc1cccc(-c2cc(-c3ccc(Cl)cc3)nc3c2oc2ccccc23)c1`: the fold change (FC) in [4] is 1.01; in experiment [5], 0.27; in experiment [6], 1.32; in experiment [7], 2.09.
Take `COc1cccc2c1C(=O)c1c(O)c3c(c(O)c1C2=O)C[C@@](O)(C(=O)CO)C[C@@H]3O[C@H]1C[C@H](N)[C@H](O)[C@H](C)O1` [DOXORUBICIN HYDROCHLORIDE]: the IC50 in the experiment with HCT-15 turned out to be 730 nM; in the experiment with HeLa, 1700 nM.
Regarding `COc1cc([C@@H]2c3cc4c(cc3[C@@H](O[C@@H]3O[C@@H]5CO[C@@H](C)O[C@H]5[C@H](O)[C@H]3O)[C@H]3COC(=O)[C@H]23)OCO4)cc(OC)c1O` [ETOPOSIDE], the IC50 in the experiment with HCT-15 came to 2450 nM; with T47D it was 320 nM.
For `Oc1cccc(-c2cc(-c3ccc(Cl)cc3)nc3c2COc2ccccc2-3)c1`, the inhibition in experiment [1] is 71.3%; in [2], 63.8%; in [3] it was 28.8%. The IC50 with HCT-15 worked out at 2300 nM; in the experiment with T47D it was 1180 nM; with HeLa, 760 nM. Further, the results for the fold change (FC) in experiment [4], in [5] and in [6] were 1.07, 1.8 and 0.36, respectively.
For `Oc1cccc(-c2cc(-c3cccc(Cl)c3)nc3c2oc2ccccc23)c1`, the fold change (FC) in [4] was 0.98; in [5] it was 0.65; in experiment [6], 1.12; in [7], 2.02.
As for `CC[C@@]1(O)C(=O)OCc2c1cc1n(c2=O)Cc2cc3ccccc3nc2-1` [CAMPTOTHECIN], the IC50 with HCT-15 turned out to be 20 nM; in the experiment on T47D it was 490 nM; in the experiment on HeLa, 130 nM.
Consider `Oc1ccccc1-c1cc(-c2cccc(Cl)c2)nc2c1oc1ccccc12`, for which the fold change (FC) in [4] came out at 0.97; in experiment [5], 0.91; in experiment [6], 1.01; in experiment [7] it was 0.38.
In the case of `Oc1ccccc1-c1cc(-c2cccc(Cl)c2)nc2c1COc1ccccc1-2`, the inhibition in experiment [1] came to 75.1%; in experiment [2] it was 51.9%; in experiment [3] it was 4.4%. In addition, the IC50 in the experiment with HCT-15 is 2230 nM; in the experiment on T47D, 1230 nM; with HeLa it was 680 nM. Also, the values for the fold change (FC) in [4], in experiment [5] and in experiment [6] were 1.13, 1.46 and 0.06, respectively.
